Measurements taken from ChEMBL document CHEMBL1821692, “Synthesis and evaluation of diarylthiazole derivatives that inhibit activation of sterol regulatory element-binding proteins” (J Med Chem, 2011).
≈ marks a conversion by molar mass, not a printed value. Calls of active or inactive are those of the source. The calls are words filed in the database; no cut-off is given here.

Key:
[1] = Apparent permeability at 10 uM after 4 hrs by PAMPA; assay type: ADME
In short: (§1)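 Passive diffusion across 15% soy lecithin in n-dodecane artificial membrane on a filter plate. […] Sandwich incubated 4 h at 37 °C. Acceptor, donor and initial donor solutions quantified by LC-MS/MS; Papp and % membrane retention calculated.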

[2] = Aqueous solubility of the compound at pH 7 after 24 hrs by LC-MS/MS analysis; assay type: physicochemical; conditions: buffer, pH 7, 24 h
In short: (§2)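 DMSO stock diluted to 250 μM in aqueous buffer at pH 3 or pH 7 and held 24 h. Solution filtered through a 0.22 μm membrane; compound in the filtrate quantified by LC-MS/MS.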

[3] = system: Hepatocyte; test: Metabolic stability in mouse hepatocytes at 1 uM after 90 mins by LC-MS/MS analysis; assay type: ADME, cell-based; conditions: 1.5 h
In short: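 Each compound at 1 μM incubated at 37 °C in Leibovitz L-15 medium with mouse hepatocytes (3×10^5 cells mL⁻¹), in duplicate with shaking. […] After centrifugation the supernatant went to LC-MS/MS. Controls were compound in medium alone, and 7-ethoxycoumarin/7-hydroxycoumarin for phase I/II activity.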

[4] = Aqueous solubility of the compound at pH 3 after 24 hrs by LC-MS/MS analysis; assay type: physicochemical; conditions: buffer, pH 3, 24 h; in short: as §2
[5] = system: Hepatocyte; test: Half life in mouse hepatocytes at 1 uM after 90 mins by LC-MS/MS analysis; assay type: ADME, cell-based, Liver; conditions: 1.5 h
In short: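 Compound at 1 μM incubated at 37 °C with shaking in Leibovitz L-15 medium with mouse hepatocytes (3×10^5 cells mL⁻¹), in duplicate. […] Medium-only incubations served as negative controls; 7-ethoxycoumarin and 7-hydroxycoumarin were positive controls for phase I/II activity.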

[6] = Apparent permeability assessed as membrane retention at 10 uM after 4 hrs by PAMPA; assay type: ADME; in short: as §1
[7] = target: T1, Sterol regulatory element-binding protein 2 (Homo sapiens) (UniProt Q12772); conditions: CHO-K1; 1 to 20 uM
T1 sequence (whole entry): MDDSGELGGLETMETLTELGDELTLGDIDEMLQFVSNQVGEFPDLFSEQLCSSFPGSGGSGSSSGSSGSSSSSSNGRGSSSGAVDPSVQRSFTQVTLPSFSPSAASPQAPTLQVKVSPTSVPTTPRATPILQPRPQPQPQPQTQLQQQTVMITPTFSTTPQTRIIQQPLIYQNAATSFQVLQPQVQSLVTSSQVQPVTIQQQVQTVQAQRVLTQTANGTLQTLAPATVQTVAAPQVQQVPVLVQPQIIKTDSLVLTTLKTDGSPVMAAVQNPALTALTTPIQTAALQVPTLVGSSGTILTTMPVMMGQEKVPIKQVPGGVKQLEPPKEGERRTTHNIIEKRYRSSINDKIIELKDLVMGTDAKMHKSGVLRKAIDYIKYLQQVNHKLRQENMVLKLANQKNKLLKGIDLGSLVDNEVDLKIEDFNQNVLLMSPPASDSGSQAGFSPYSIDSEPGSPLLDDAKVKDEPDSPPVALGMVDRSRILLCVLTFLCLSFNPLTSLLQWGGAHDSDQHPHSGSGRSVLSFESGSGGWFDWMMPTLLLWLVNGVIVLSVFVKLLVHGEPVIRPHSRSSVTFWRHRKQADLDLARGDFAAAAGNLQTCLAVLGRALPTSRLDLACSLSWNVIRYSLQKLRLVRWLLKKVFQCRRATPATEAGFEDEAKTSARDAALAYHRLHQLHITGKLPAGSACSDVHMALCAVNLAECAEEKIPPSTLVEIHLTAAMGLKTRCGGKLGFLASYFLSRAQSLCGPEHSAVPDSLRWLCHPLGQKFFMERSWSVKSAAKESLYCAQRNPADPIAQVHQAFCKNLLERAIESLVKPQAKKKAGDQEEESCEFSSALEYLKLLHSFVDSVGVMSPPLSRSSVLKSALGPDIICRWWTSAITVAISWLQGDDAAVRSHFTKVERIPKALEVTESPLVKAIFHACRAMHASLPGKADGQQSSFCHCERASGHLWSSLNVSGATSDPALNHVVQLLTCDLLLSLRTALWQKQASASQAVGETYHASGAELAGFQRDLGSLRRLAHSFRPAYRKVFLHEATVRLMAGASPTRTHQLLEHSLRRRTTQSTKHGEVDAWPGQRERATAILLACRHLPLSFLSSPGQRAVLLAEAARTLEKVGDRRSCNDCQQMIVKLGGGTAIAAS

| SMILES | Papp [1] [×10⁻⁶ cm/s] | solubility [2] [µM] | Stability [3] | solubility [4] [µM] | t1/2 [5] [min] | Activity [6] [%] | inhibition [7] |
| --- | --- | --- | --- | --- | --- | --- | --- |
| CCCc1cc(-c2nc(-c3ccc(NC(C)C)cc3)cs2)ccn1 | 1.059 | 3 (≈ 1.01 µg/mL) | Stable | > 225 | 22.4 | 93.95 |  |
| CC(=O)CC(c1ccccc1)c1c(O)c2ccccc2oc1=O (stereo not given) [WARFARIN] |  |  |  |  |  | 0 |  |
| CCCc1cc(-c2nc(-c3ccc(C)cc3)cs2)ccn1 [FATOSTATIN] | 0.7555 | 2 (≈ 0.589 µg/mL) | Stable | 80 (≈ 23.6 µg/mL) | 10.1 | 94 |  |
| CCCc1cc(-c2nc(-c3ccc(NS(C)(=O)=O)cc3)cs2)ccn1 | 14.98 | 33 (≈ 12.3 µg/mL) | Stable | > 225 | 44.4 | 97.35 | inactive |
